# Screens (PubChem BioAssay)
# CYP2C9 inh: inhibitors of human CYP2C9. AID 777. inhibition, % at 5 µM. 96,000 tested, 20% active. CYP2C9 Supersomes, luciferin-H conversion, luminescence;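 active = blocking of liver enzyme CYP2C9 beyond about 50% at 5 µM, limit read from the data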
# Target sequence (P11712 whole entry, looked up): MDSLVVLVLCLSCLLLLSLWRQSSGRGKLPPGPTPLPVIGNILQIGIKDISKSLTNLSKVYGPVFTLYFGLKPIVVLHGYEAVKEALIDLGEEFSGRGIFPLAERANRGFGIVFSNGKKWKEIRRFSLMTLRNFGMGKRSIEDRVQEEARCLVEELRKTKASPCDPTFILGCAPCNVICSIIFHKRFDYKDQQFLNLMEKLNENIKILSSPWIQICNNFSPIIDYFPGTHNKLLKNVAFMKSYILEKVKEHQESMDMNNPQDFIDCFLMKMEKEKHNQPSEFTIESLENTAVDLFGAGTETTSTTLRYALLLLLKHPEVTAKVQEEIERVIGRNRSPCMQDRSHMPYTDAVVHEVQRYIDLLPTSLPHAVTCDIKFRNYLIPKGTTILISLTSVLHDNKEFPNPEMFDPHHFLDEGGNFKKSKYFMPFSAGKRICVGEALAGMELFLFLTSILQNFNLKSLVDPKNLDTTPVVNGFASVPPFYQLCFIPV
# Cav3 T inh: blocks human Cav3.2 T-type calcium channel. 100,000 tested, 4% active. O95180. B-score at 10 µM. Cav3.2-expressing cells, Fluo-4 calcium fluorescence FDSS; active compounds read low;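 active = single-dose well whose peak fluorescence ratio is a statistical outlier from its plate by either plate-standardised score or position-corrected B-score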
# Rev-RRE block: disrupts HIV-1 Rev binding to RRE RNA | Rev peptide-RRE RNA binding, FRET | 97,000 tested, 0.79% active | P05866 | inhibition, % at 8 µM;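 active = inhibition above the screen-wide mean plus 3 SD, cut at about 35% in these data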;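 note: 0% = median DMSO wells and 100% = median Neomycin B control wells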
# Target sequence (P05866 whole entry, looked up): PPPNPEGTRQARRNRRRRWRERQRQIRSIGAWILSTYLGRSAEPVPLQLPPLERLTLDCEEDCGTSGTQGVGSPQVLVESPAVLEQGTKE
#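 Assay system: labelled RRE RNA duplex and labelled Rev peptide / Medium: HEPES pH 7.5 salt buffer with EDTA / Reagent: labelled Rev peptide / Schedule: 5 + 15 min at 25 °C / Signal: FRET, excitation 480 nm, emission 540 nm donor and 671 nm acceptor / Benchmarks: DMSO and neomycin B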
# CYP2C9 act: activators of human CYP2C9. P11712. recombinant CYP2C9, luciferin-H conversion, luminescence; active compounds read high; factor 1 = untreated enzyme, 0 = blocked. activation factor at 5 µM. 96,000 tested, 1.4% active;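 active = activation factor of 2 or more for CYP2C9 at a 5 µM dose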;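 note: 0 = sulfaphenazole-blocked wells and 1 = vehicle-only wells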
# CYP2C19 inhib: human CYP2C19 inhibition; CYP2C19 Supersomes, luciferin-H EGE luminescence, 30 min; inhibition, % at 5 µM; 96,000 tested, 21% active;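 active = CYP2C19 inhibition above a set limit at 5 µM in the primary screen, cut at about 50% in these data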;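 note: plate controls were negative control wells for no effect and 2.5 mM tranylcypromine positive control for full effect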
# CYP2C19 act: increases human CYP2C19 enzyme activity. recombinant CYP2C19, luciferin-H EGE luminescence; active compounds read high; 0 = fully inhibited enzyme, 1 = untreated enzyme. P33261. 96,000 tested, under 10 active. activation factor at 5 µM;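 active = activation factor of at least 2 at 5 µM in the primary screen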;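 note: 0 = wells with 2.5 mM tranylcypromine and 1 = vehicle-only wells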
# * = called active by the depositor; . = no result given. Only some compounds are listed: those with a hit (about 27% of all), similar ones and a draw of the others.
SMILES,CYP2C9 inh,Cav3 T inh,Rev-RRE block,CYP2C9 act,CYP2C19 inhib,CYP2C19 act
COc1c(O)cccc1[C@H](O)C1CCN(CCc2ccc(F)cc2)CC1,.,0.26,.,.,.,.
Cc1cc(C)c(C#N)c(SCC(=O)CC(=O)OC(C)C)n1,53*,0.14,.,0.5,91*,0.1
COc1cccc(Cn2nnc(C(=O)NCc3ccccc3Cl)c2N)c1,-190,-3.9*,12,2.9*,23,0.8
O=C(CSc1nnnn1-c1ccc(F)cc1)Nc1nc2ccccc2s1,-1,-0.74,10,1,-1,1
CC(Sc1nc(NCc2ccccc2)nc(N(C)C)n1)C(=O)Nc1ccccc1 (stereo unspecified),81*,-3.4*,7,0.2,58*,0.4
COc1cccc(C2CC(c3ccccc3OC)n3ncnc3N2)c1 (stereo unspecified),66*,1.3,3,0.3,96*,0
CCOC(=O)N1CCN(C(=O)CSc2ncnc3ccccc23)CC1,4,1.2,8,1,-7,1.1
O=C(C1CC1)N1CCc2cc(Br)cc(S(=O)(=O)NCCN3CCOCC3)c21,22,-0.45,.,0.8,8,0.9
O=S(=O)(c1cccc(-c2nc3ccccc3s2)c1)N1CCCC1,79*,-3.1,12,0.2,34,0.7
C=CCNC(=O)c1onc(CSc2cccc(OC)c2)c1C(=O)NCC=C,.,0.071,.,.,.,.
COc1ccccc1OCCC(=O)OCC(=O)Nc1ncc(Cl)cc1Cl,-35,0.8,13,1.4,87*,0.1
Cc1ccc(OCn2c(=O)sc3ccccc32)cc1,38,-1.4,13,0.6,56*,0.4
COc1ccc(S(=O)(=O)N(CCCN2CCOCC2)Cc2cccc3ccccc23)cc1,26,-0.87,7,0.7,78*,0.2
CC(C)CCNC(=O)c1c(CSc2ccc(Cl)cc2)noc1C(=O)NCc1ccccc1,.,0.034,.,.,.,.
Cc1ccccc1N(CC(=O)N/N=C/c1ccc(N(C)C)cc1)C(=O)c1ccccc1,93*,-4.5*,8,0.1,89*,0.1
CCN(c1ccc(C)c(C)c1)S(=O)(=O)c1ccc2c(c1)CCN2C(=O)CCC(=O)O,52*,0.88,0,0.5,-12,1.1
CCOC(=O)c1c(NC(=O)CSc2nnc(-c3ccc(C)cc3)o2)sc(C(C)=O)c1C,48,-3.4,9,0.5,21,0.8
COC(=O)c1ccc(C)c(NS(=O)(=O)c2ccc(OC)cc2)c1,70*,-2.2,2,0.3,100*,0
CC(=O)n1c(Cl)c(NC(=O)CCl)c2ccccc21,7,-0.0087,8,0.9,15,0.9
CCOC(=O)c1sc(N)c(C#N)c1CSc1nc2ccc(C)cc2[nH]1,76*,-1.1,7,0.2,77*,0.2
COC(=O)c1cc(OC)c(OC)cc1NC(=O)Nc1ccc(OC)cc1OC,84*,0.61,6,0.2,68*,0.3
CCOC(=O)c1cnc(SC2CC(=O)N(c3cccc(OC)c3)C2=O)nc1N (stereo unspecified),73*,0.37,0,0.3,36,0.6
Cc1nn(Cc2ccccc2)c(C)c1NC(=O)CSc1nc(C2CC2)nc2c1cnn2-c1ccccc1,64*,0.011,2,0.4,11,0.9
O=C(CCCn1c(=S)[nH]c2ccc(Br)cc2c1=O)NCC1CCCO1 (stereo unspecified),-38,-0.97,-4,1.4,14,0.9
COc1cccc(-c2nnc(SCc3nc4ccccc4[nH]3)n2N)c1,-13,.,1,1.1,22,0.8
SMILES,CYP2C9 inh,Cav3 T inh,Rev-RRE block,CYP2C9 act,CYP2C19 inhib,CYP2C19 act
CCCC(c1nnnn1CCc1ccccc1)N1CCN(C(=O)c2ccco2)CC1 (stereo unspecified),24,1.4,7,0.8,14,0.9
CCOc1cc(CNCC2CCCO2)cc(Br)c1OCC(N)=O (stereo unspecified),0,0.32,2,1,-1,1
CSCC[C@H](NC(=O)OC(C)(C)C)c1nnc(SCc2ccccc2)o1,60*,.,-1,0.4,79*,0.2
COc1ccc2c(c1)oc(=O)c1ccccc12,.,-1.6,.,.,.,.
CCN1CCN(c2ncc(C(=O)Nc3cc(Cl)ccc3OC)c3ccccc23)CC1,-66,.,.,1.7,15,0.8
N=c1c2c(-c3ccccc3)c(-c3ccccc3)n(Cc3ccco3)c2ncn1CCO,.,-7.4*,11,.,.,.
COC(=O)[C@H]1[C@@H](C)N(CCc2cc(OC)c(OC)c(OC)c2)C(=O)N[C@H]1c1ccccc1,.,-2.1,.,.,.,.
Cc1ccc2nc(SCC(=O)Nc3ccc4c(c3)OCCO4)[nH]c2c1,83*,-1.5,5,0.2,32,0.7
O=C(COc1ccc(-n2cnnn2)cc1)NC(=O)NCc1ccccc1,16,0.57,5,0.8,17,0.8
CCOC(=S)NC(=O)c1sc2ccccc2c1Cl,90*,-1.7,4,0.1,4,1
Cc1cc(NC(=O)CSc2ccc3nnc(-c4ccc(F)cc4)n3n2)no1,33,-0.0069,2,0.7,-1,1
CCn1cc(C(=O)O)c(=O)c2cnc(N3CCN(C(=O)Nc4cccc5ccccc45)CC3)nc21,0,.,.,1,4,1
CCOc1ccc(N(C)S(=O)(=O)c2ccc3[nH]cc(C(=O)NCC4CCCO4)c(=O)c3c2)cc1 (stereo unspecified),74*,0.19,2,0.3,24,0.8
c1ccc(-c2nc3nc4ccccc4nc3n2Cc2ccco2)cc1,51*,-2.3,5,0.5,8,0.9
Cc1ccc(NC2=Nc3ccccc3CC2)cc1,38,-0.63,-3,0.6,84*,0.2
Cc1ccc(S(=O)(=O)NC(=O)NCCCCNC(=O)NS(=O)(=O)c2ccc(C)cc2)cc1,12,-0.64,3,0.9,-8,1.1
CC(CCc1ccco1)NC(=O)Cn1ncc2c1-c1ccccc1OC2 (stereo unspecified),67*,-1,-1,0.3,80*,0.2
COc1cc(C)c(Cl)cc1S(=O)(=O)NCCCN1CCOCC1,-32,0.18,4,1.3,66*,0.3
CCOC(=O)c1c(NC(=O)CSc2nnc(C)s2)sc2c1CCC(C)C2 (stereo unspecified),.,-4,2,.,.,.
Fc1ccc(C2CC(c3ccccc3)n3ncnc3N2)cc1 (stereo unspecified),22,0.67,-1,0.8,88*,0.1
CCc1noc2c1/C(=N\O)CC(c1ccccc1)C2 (stereo unspecified),72*,0.78,-2,0.3,76*,0.2
O=C(Cn1nnc(-c2ccccc2Cl)n1)N1CCN(S(=O)(=O)c2ccc(Cl)cc2)CC1,11,-2.4,8,0.9,12,0.9
CS(=O)(=O)NCc1csc(-c2ccccc2)n1,7,-1.3,8,0.9,5,0.9
COc1ccc(Oc2nccc(-c3ccccc3)c2C#N)cc1,28,-0.4,3,0.7,30,0.7
